In brackets after ≈: the same amount, converted by molar mass. A value given as a limit tells only on which side of the number the result lay.

Test system in the first data set: not listed separately
Put plainly: Passive permeability of the compound in dog RRCK cells. The class given is ADME, cell-based, Canis lupus familiaris, MDCKII-LE. As to conditions: MDCK, read-out: permeability. In a few lines: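 Passive permeability measured in the RRCK cell line; reported as 10^-6 cm/s.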
Consider `Cc1cnc(NC(=O)c2cc(Oc3cnc(C(=O)N(C)C)nc3)c3cn(C)nc3c2)cn1`, for which the Papp worked out at 11.5 ×10⁻⁶ cm/s.
Consider `Cc1cnc(NC(=O)c2cc(Oc3ccc(S(C)(=O)=O)cc3)c3cn(C)nc3c2)cn1`, for which the Papp was 20.4 ×10⁻⁶ cm/s.
In the case of `CCS(=O)(=O)c1ccc(Oc2cc(C(=O)Nc3cnc(C)cn3)cc3nn(C)cc23)cc1`, the Papp came out at 10.6 ×10⁻⁶ cm/s.
On to `Cc1cnc(NC(=O)c2cc(Oc3cnc(C(=O)N4CCC4)c(F)c3)c3cn(C)nc3c2)cn1`, for which the Papp amounted to 11.9 ×10⁻⁶ cm/s.
Regarding `CCCn1cc2c(Oc3ccc(S(C)(=O)=O)cc3)cc(C(=O)Nc3cnc(C)cn3)cc2n1`, the Papp came out at 14.2 ×10⁻⁶ cm/s.

Test system in another data set: not listed separately
In words: Kinetic solubility of the compound. As to conditions: read-out: Kinetic_solubility. The class given is physicochemical.
Turning to `Cc1cnc(NC(=O)c2cc(Oc3cnc(C(=O)N(C)C)nc3)c3cn(C)nc3c2)cn1`, the solubility kinetic amounted to 446 µM (≈ 193 µg/mL).
`Cc1cnc(NC(=O)c2cc(Oc3ccc(S(C)(=O)=O)cc3)c3cn(C)nc3c2)cn1`: the solubility kinetic stood at 454 µM (≈ 199 µg/mL).
As to `CCS(=O)(=O)c1ccc(Oc2cc(C(=O)Nc3cnc(C)cn3)cc3nn(C)cc23)cc1`, the solubility kinetic turned out to be 69 µM (≈ 31.2 µg/mL).
`Cc1cnc(NC(=O)c2cc(Oc3cnc(C(=O)N4CCC4)c(F)c3)c3cn(C)nc3c2)cn1`: the solubility kinetic came to 70 µM (≈ 32.3 µg/mL).
For the molecule `CCCn1cc2c(Oc3ccc(S(C)(=O)=O)cc3)cc(C(=O)Nc3cnc(C)cn3)cc2n1`, the solubility kinetic is 2.3 µM (≈ 1.07 µg/mL).

Test system in a further data set: not listed separately
In words: Intrinsic clearance of the compound in human liver microsomes. The class given is ADME, Microsome. Conditions: read-out: CLH. In a few lines: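 Human liver microsomal stability; intrinsic clearance expressed as ml/min/kg.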
Background: Microsomes from liver hold many membrane-bound enzymes, among them those of drug oxidation.
Regarding `Cc1cnc(NC(=O)c2cc(Oc3cnc(C(=O)N(C)C)nc3)c3cn(C)nc3c2)cn1`, the CLint scaled is under 8 mL/min/kg.
As to `Cc1cnc(NC(=O)c2cc(Oc3ccc(S(C)(=O)=O)cc3)c3cn(C)nc3c2)cn1`, the CLint scaled is under 8 mL/min/kg.
Still for that read-out and setting: under `CCS(=O)(=O)c1ccc(Oc2cc(C(=O)Nc3cnc(C)cn3)cc3nn(C)cc23)cc1` stands under 8 mL/min/kg; under `Cc1cnc(NC(=O)c2cc(Oc3cnc(C(=O)N4CCC4)c(F)c3)c3cn(C)nc3c2)cn1`, under 8 mL/min/kg; under `CCCn1cc2c(Oc3ccc(S(C)(=O)=O)cc3)cc(C(=O)Nc3cnc(C)cn3)cc2n1`, under 8 mL/min/kg.

The target of another data set is T1, Hexokinase-4 (Homo sapiens, UniProt P35557).
T1 sequence (P35557 whole entry): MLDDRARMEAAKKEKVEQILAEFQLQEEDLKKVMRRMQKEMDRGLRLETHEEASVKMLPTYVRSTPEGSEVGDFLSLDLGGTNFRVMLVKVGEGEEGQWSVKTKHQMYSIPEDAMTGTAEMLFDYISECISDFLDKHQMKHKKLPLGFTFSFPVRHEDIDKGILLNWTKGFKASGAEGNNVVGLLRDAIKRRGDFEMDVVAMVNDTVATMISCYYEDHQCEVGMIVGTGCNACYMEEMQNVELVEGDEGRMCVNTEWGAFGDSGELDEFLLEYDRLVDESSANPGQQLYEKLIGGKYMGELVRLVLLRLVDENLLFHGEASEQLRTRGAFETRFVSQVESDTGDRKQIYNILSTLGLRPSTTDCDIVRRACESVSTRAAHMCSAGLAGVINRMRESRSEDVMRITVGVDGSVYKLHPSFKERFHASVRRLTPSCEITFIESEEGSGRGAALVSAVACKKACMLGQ
Put plainly: Activation of recombinant human glucokinase assessed measuring rate of glucose 6-phosphate formation using G6PDH/NADP coupling.
Settings: not given
For orientation: EC50 means the concentration at which the effect is half-maximal. As for `Cc1cnc(NC(=O)c2cc(Oc3cnc(C(=O)N(C)C)nc3)c3cn(C)nc3c2)cn1`, the EC50 came out at 910 nM.
On the same count and under the same terms, under `Cc1cnc(NC(=O)c2cc(Oc3ccc(S(C)(=O)=O)cc3)c3cn(C)nc3c2)cn1` stands 1930 nM.
With `CCS(=O)(=O)c1ccc(Oc2cc(C(=O)Nc3cnc(C)cn3)cc3nn(C)cc23)cc1`, the EC50 is 980 nM.
With `Cc1cnc(NC(=O)c2cc(Oc3cnc(C(=O)N4CCC4)c(F)c3)c3cn(C)nc3c2)cn1`, the EC50 came to 340 nM.
Same read-out and setting: with `CCCn1cc2c(Oc3ccc(S(C)(=O)=O)cc3)cc(C(=O)Nc3cnc(C)cn3)cc2n1` the figure was 310 nM.

For the origin of these results see ChEMBL document CHEMBL2203262, “The design and synthesis of indazole and pyrazolopyridine based glucokinase activators for the treatment of type 2 diabetes mellitus” (Bioorg Med Chem Lett, 2012).
